Calls of active or inactive are those of the source. No cut-off for these calls is given here.
Tests used:
[1] = target: T1, Peptidylglycine alpha-amidating monooxygenase (Rattus norvegicus) (UniProt P14925); assay: Inhibition of recombinant rat peptidylglycine alpha-amidating monooxygenase assessed as inhibition of oxygen consumption at 28 mM
T1 sequence (whole entry): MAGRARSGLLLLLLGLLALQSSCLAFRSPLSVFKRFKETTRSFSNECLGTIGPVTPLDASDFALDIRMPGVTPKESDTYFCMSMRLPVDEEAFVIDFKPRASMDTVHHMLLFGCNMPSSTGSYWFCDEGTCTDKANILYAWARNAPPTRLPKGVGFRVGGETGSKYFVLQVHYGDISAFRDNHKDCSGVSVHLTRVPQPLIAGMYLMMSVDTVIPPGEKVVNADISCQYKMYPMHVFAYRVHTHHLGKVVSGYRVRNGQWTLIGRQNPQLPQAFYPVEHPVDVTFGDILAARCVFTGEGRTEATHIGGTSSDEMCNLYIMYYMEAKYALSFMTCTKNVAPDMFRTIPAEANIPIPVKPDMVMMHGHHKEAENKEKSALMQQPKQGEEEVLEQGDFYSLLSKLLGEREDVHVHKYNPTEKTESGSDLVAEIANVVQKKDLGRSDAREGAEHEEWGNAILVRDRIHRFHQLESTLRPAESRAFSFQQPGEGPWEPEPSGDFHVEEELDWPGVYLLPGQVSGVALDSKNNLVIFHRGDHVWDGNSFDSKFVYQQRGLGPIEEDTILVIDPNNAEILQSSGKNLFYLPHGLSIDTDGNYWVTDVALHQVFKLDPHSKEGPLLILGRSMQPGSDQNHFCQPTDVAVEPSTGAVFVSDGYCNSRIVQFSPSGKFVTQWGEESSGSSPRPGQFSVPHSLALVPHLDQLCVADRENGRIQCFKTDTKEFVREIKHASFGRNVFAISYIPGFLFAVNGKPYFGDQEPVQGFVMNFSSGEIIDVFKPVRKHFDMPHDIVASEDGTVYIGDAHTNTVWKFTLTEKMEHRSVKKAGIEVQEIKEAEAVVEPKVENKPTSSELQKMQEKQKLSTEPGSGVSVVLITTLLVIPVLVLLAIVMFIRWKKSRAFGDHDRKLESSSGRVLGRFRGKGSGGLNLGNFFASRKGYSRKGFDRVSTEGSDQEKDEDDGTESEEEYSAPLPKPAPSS

[2] = target: T1, Peptidylglycine alpha-amidating monooxygenase (Rattus norvegicus); assay: Inhibition of recombinant rat peptidylglycine alpha-amidating monooxygenase assessed as inhibition of oxygen consumption of N-octanoylglycine at 28 mM
In short: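 Recombinant type A rat medullary thyroid carcinoma bifunctional PAM (15–50 μg) added to 100 mM MES/NaOH pH 6.0, 30 mM NaCl, 1% ethanol, 0.001% Triton X-100, 10 μg/mL catalase, 1.0 μM Cu(NO3)2, ascorbate, 200 μM N-octanoylglycine as substrate, and 28 mM test compound. The read-out is the initial rate of O2 consumption on an oxygen monitor at 37 °C.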

[3] = target: T1, Peptidylglycine alpha-amidating monooxygenase (Rattus norvegicus); assay: Inhibition of rat recombinant peptidylglycine alpha-amidating monooxygenase assessed as inhibition of oxygen consumption at 0.9 mM
[4] = target: peptidylglycine alpha-amidating monooxygenase (Rattus norvegicus) (UniProt P14925); assay: Inhibition of rat peptidylamidoglycolate lyase assessed as ascorbate-independent dealkylation of alpha-hydroxy-hipurate; set-up: concentration or dose not given beside the values; details: concentration not given here
[5] = tested on: DU-145; assay: Antiproliferative activity against human DU145 cells at 100 uM by trypan blue assay; assay type: functional
[6] = tested on: DU-145; assay: Antiproliferative activity against human DU145 cells at 10 uM after 48 hrs by trypan blue assay; assay type: functional, cell-based
In short: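 DU 145 cells plated at 50,000 per well, allowed 24 h to adhere, then given medium containing 10 μM 4-HPR as positive control. Viable cells counted by trypan blue exclusion on a hemacytometer, with growth read at 48 h.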

[7] = target: T1, Peptidylglycine alpha-amidating monooxygenase (Rattus norvegicus); assay: Inhibition of rat recombinant peptidylglycine alpha-amidating monooxygenase assessed as inhibition of N-dansyl-Tyr-Val-Gly amidation
[8] = target: T1, Peptidylglycine alpha-amidating monooxygenase (Rattus norvegicus); assay: Inhibition of rat recombinant peptidylglycine alpha-amidating monooxygenase in presence of DMSO
[9] = tested on: DU-145; assay: Antiproliferative activity against human DU145 cells at greater than 500 uM by trypan blue assay; assay type: functional, cell-based
[10] = substrate: Cc1ccccc1C(=O)NCC(=O)O; assay: (§1) Activity of rat recombinant peptidylglycine alpha-amidating monooxygenase assessed as stimulation of oxygen consumption
[11] = substrate: O=C(O)CNC(=O)[C@@H]1CCC(=O)N1; assay: as §1
[12] = substrate: O=C(O)CNC(=O)SCc1ccccc1; assay: as §1
[13] = substrate: O=C(O)CNC(=O)CCc1ccccc1; assay: as §1
[14] = substrate: O=C(O)CNC(=O)CNC(=O)CNC(=O)c1ccccc1; assay: as §1
[15] = substrate: O=C(O)CNC(=O)c1cccc(Cl)c1; assay: as §1
[16] = substrate: Nc1ccc(C(=O)NCC(=O)O)cc1; assay: as §1
[17] = substrate: CCCc1ccc(C(=O)NCC(=O)O)cc1; assay: as §1
[18] = substrate: O=C(O)CNC(=O)/C=C/c1ccco1; assay: as §1
[19] = substrate: O=C(O)CNC(=O)C1CC1c1ccccc1; assay: as §1
[20] = substrate: O=C(O)CNC(=O)c1ccc([N+](=O)[O-])cc1; assay: as §1
[21] = substrate: O=C(O)CNC(=O)OCc1ccccc1; assay: as §1
[22] = substrate: O=C(O)CNC(=O)CNC(=O)c1ccc([N+](=O)[O-])cc1; assay: as §1
[23] = substrate: O=C(O)CNC(=S)Cc1ccccc1; assay: as §1
[24] = substrate: O=C(O)CNC(=O)c1ccccc1O; assay: as §1
[25] = substrate: O=C(O)CNC(=S)CCc1ccccc1; assay: as §1
[26] = substrate: O=C(O)CNC(=O)c1ccc(O)cc1; assay: as §1
[27] = substrate: O=C(O)CNC(=O)Nc1ccccc1; assay: as §1
[28] = substrate: O=C(O)CNC(=O)CCCCCCCc1ccccc1; assay: as §1
[29] = substrate: O=C(O)CNC(=O)c1ccco1; assay: as §1
[30] = substrate: Nc1ccccc1C(=O)NCC(=O)O; assay: as §1
[31] = substrate: O=C(O)CNC(=O)/C=C/c1ccccc1; assay: as §1
[32] = substrate: O=C(O)CNC(=O)CNC(=O)c1ccccc1; assay: as §1
[33] = substrate: C[C@@H](NC(=O)c1ccccc1)C(=O)O; assay: as §1
[34] = substrate: CCc1ccc(C(=O)NCC(=O)O)cc1; assay: as §1
[35] = substrate: O=C(O)CNC(=O)c1ccc(C(F)(F)F)cc1; assay: as §1
[36] = substrate: Cc1ccc(C(=O)NCC(=O)O)cc1; assay: as §1
[37] = substrate: O=C(O)CNC(=O)c1ccc(Cl)cc1; assay: as §1
[38] = substrate: O=C(O)CNC(=O)c1ccc(Br)cc1; assay: as §1
[39] = substrate: O=C(O)CNC(=O)c1ccccc1I; assay: as §1
[40] = substrate: O=C(O)CNC(=O)CCCCc1ccccc1; assay: as §1
[41] = substrate: O=C(O)CNC(=O)CNC(=O)CCl; assay: as §1
[42] = substrate: Cc1cccc(C(=O)NCC(=O)O)c1; assay: as §1
[43] = substrate: COc1ccc(C(=O)NCC(=O)O)cc1; assay: as §1
[44] = substrate: O=C(O)CNC(=O)CCCCCc1ccccc1; assay: as §1

O=C(NCP(=O)(O)O)c1cccnc1
Activity [1]: Active | Activity [2]: inactive | Activity [3]: Active | inhibition [4]: < 5%

CCOC(=O)CSC(=S)c1ccc(C)cc1
inhibition [4]: < 5% | inhibition at 100 µM [5]: ≤ 10%

CC1=C(/C=C/C(C)=C/C=C/C(C)=C/C(=O)Nc2ccc(O)cc2)C(C)(C)CCC1
Activity [6]: Active

O=C(O)CSC(=S)Cc1ccccc1
Kis [7]: 7.9 µM | Kis [8]: 13 µM | inhibition [4]: < 5% | Activity [9]: Active

B1: Peptidylglycine alpha-amidating monooxygenase (Rattus norvegicus), P14925 (protein)
chain: MAGRARSGLLLLLLGLLALQSSCLAFRSPLSVFKRFKETTRSFSNECLGTIGPVTPLDASDFALDIRMPGVTPKESDTYFCMSMRLPVDEEAFVIDFKPRASMDTVHHMLLFGCNMPSSTGSYWFCDEGTCTDKANILYAWARNAPPTRLPKGVGFRVGGETGSKYFVLQVHYGDISAFRDNHKDCSGVSVHLTRVPQPLIAGMYLMMSVDTVIPPGEKVVNADISCQYKMYPMHVFAYRVHTHHLGKVVSGYRVRNGQWTLIGRQNPQLPQAFYPVEHPVDVTFGDILAARCVFTGEGRTEATHIGGTSSDEMCNLYIMYYMEAKYALSFMTCTKNVAPDMFRTIPAEANIPIPVKPDMVMMHGHHKEAENKEKSALMQQPKQGEEEVLEQGDFYSLLSKLLGEREDVHVHKYNPTEKTESGSDLVAEIANVVQKKDLGRSDAREGAEHEEWGNAILVRDRIHRFHQLESTLRPAESRAFSFQQPGEGPWEPEPSGDFHVEEELDWPGVYLLPGQVSGVALDSKNNLVIFHRGDHVWDGNSFDSKFVYQQRGLGPIEEDTILVIDPNNAEILQSSGKNLFYLPHGLSIDTDGNYWVTDVALHQVFKLDPHSKEGPLLILGRSMQPGSDQNHFCQPTDVAVEPSTGAVFVSDGYCNSRIVQFSPSGKFVTQWGEESSGSSPRPGQFSVPHSLALVPHLDQLCVADRENGRIQCFKTDTKEFVREIKHASFGRNVFAISYIPGFLFAVNGKPYFGDQEPVQGFVMNFSSGEIIDVFKPVRKHFDMPHDIVASEDGTVYIGDAHTNTVWKFTLTEKMEHRSVKKAGIEVQEIKEAEAVVEPKVENKPTSSELQKMQEKQKLSTEPGSGVSVVLITTLLVIPVLVLLAIVMFIRWKKSRAFGDHDRKLESSSGRVLGRFRGKGSGGLNLGNFFASRKGYSRKGFDRVSTEGSDQEKDEDDGTESEEEYSAPLPKPAPSS
Km [10]: 4300 µM | Km [11]: 310 µM | Km [12]: 59 µM | Km [13]: 940 µM | Km [14]: 310 µM | Km [15]: 2200 µM | Km [16]: 2600 µM | Km [17]: 1200 µM | Km [18]: 1200 µM | Km [19]: 900 µM | Km [20]: 470 µM | Km [21]: 590 µM | Km [22]: 110 µM | Km [23]: 24 µM | Km [24]: 860 µM | Km [25]: 38 µM | Km [26]: 1700 µM | Km [27]: 360 µM | Km [28]: 100 µM | Km [29]: 2700 µM | Km [30]: 1400 µM | Km [31]: 230 µM | Km [32]: 78 µM | Km [33]: 84000 µM | Km [34]: 1200 µM | Km [35]: 770 µM | Km [36]: 1800 µM | Km [37]: 620 µM | Km [38]: 520 µM | Km [39]: 3400 µM | Km [40]: 150 µM | Km [41]: 420 µM | Km [42]: 1400 µM | Km [43]: 820 µM | Km [44]: 51 µM
